Assay type in all cases: functional, organism-based
For experiment [1], the species on record is Mus musculus. The experiment in a line: Tested for the thymidine uptake against blenoxane at 10 nm of drug/mg of cell protein in mice. The essentials:
(§1)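 Ehrlich ascites cells from a donor mouse, in fresh MEM at 5 × 10⁶ cells/mL, were exposed to drug for 60 min at 37 °C with gentle shaking. They were then washed once, resuspended in fresh MEM and given [³H]thymidine (final thymidine about 8.6 × 10⁻⁸ M) for 20 min. DNA synthesis was read as perchloric acid-precipitable label. Values are % of control ± SD over three trials.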

The species entered for experiment [2] is Mus musculus. The experiment in a line: Tested for the inhibition of DNA synthesis against blenoxane at 40 nm of drug/mg of cell protein in mice. Details: scale not given: the % may be the effect or the level left. In a few lines:
as §1

Experiment [3] is filed under the species Mus musculus. As to the kind of experiment: Tested for the thymidine uptake against blenoxane at 80 nm of drug/mg of cell protein in mice. In a few lines: as §1
The species entered for experiment [4] is Mus musculus. The experiment in a line: Tested for the thymidine uptake against blenoxane at 4 nm of drug/mg of cell protein in mice.
For experiment [5], the species on record is Mus musculus. The experiment in a line: Tested for the inhibition of DNA synthesis against blenoxane at 4 nm of drug/mg of cell protein in mice. Details: scale not given: the % may be the effect or the level left. The essentials: (§2)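 Culture-adapted Ehrlich cells were incubated 60 min with […] (4 nmol/mg cell protein) in the presence of serum. [³H]dThd incorporation into DNA was measured at the end of the 60 min. Values are expressed relative to untreated control.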

The species named for experiment [6] is Mus musculus. The experiment in a line: Tested for the inhibition of DNA synthesis against blenoxane at 80 nm of drug/mg of cell protein in mice. Details: scale not given: the % may be the effect or the level left. In a few lines: as §1
The species named for experiment [7] is Mus musculus. The experiment in a line: Tested for the inhibition of DNA synthesis against blenoxane at 10 nm of drug/mg of cell protein in mice. Further details: scale not given: the % may be the effect or the level left. The essentials:
as §1

Experiment [8] is filed under the species Mus musculus. As to the kind of experiment: Tested for the thymidine uptake against blenoxane at 40 nm of drug/mg of cell protein in mice. The essentials:
as §1

The species entered for experiment [9] is Mus musculus. The experiment in a line: Tested for the thymidine uptake against cu-blenoxane at 10 nm of drug/mg of cell protein in mice. In a few lines:
as §1

Experiment [10] is filed under the species Mus musculus. The experiment in a line: Tested for the inhibition of DNA synthesis against cu-blenoxane at 4 nm of drug/mg of cell protein in mice. Further details: scale not given: the % may be the effect or the level left. The essentials: as §2
The species named for experiment [11] is Mus musculus. As to the kind of experiment: Tested for the inhibition of DNA synthesis against cu-blenoxane at 80 nm of drug/mg of cell protein in mice. Details: scale not given: the % may be the effect or the level left. The essentials: as §1
The species named for experiment [12] is Mus musculus. As to the kind of experiment: Tested for the thymidine uptake against cu-blenoxane at 4 nm of drug/mg of cell protein in mice.
The species named for experiment [13] is Mus musculus. The experiment in a line: Tested for the inhibition of DNA synthesis against cu-blenoxane at 40 nm of drug/mg of cell protein in mice. Details: scale not given: the % may be the effect or the level left. In a few lines: as §1
The species named for experiment [14] is Mus musculus. As to the kind of experiment: Tested for the thymidine uptake against cu-blenoxane at 40 nm of drug/mg of cell protein in mice. In a few lines: as §1
The species named for experiment [15] is Mus musculus. The experiment in a line: Tested for the inhibition of DNA synthesis against cu-blenoxane at 10 nm of drug/mg of cell protein in mice. Further details: scale not given: the % may be the effect or the level left. The essentials: as §1
Experiment [16] is filed under the species Mus musculus. The experiment in a line: Tested for the thymidine uptake against cu-blenoxane at 80 nm of drug/mg of cell protein in mice. In a few lines:
as §1

As to BLEOMYCIN, the Control in the experiment listed under Mus musculus [1] was 79.1%; in the experiment filed under Mus musculus [2] it was 56.4%; in the experiment listed under Mus musculus [3] it was 61.9%; in the experiment filed under Mus musculus [4], 86%; in the experiment listed under Mus musculus [5], 67.9%; in the experiment listed under Mus musculus [6] it was 40.1%. Moreover, the figures for the Control in the experiment filed under Mus musculus [7] and in the experiment filed under Mus musculus [8] were 66.1% and 69.8%, respectively.
For the substance cu-blenoxane, the Control in the experiment filed under Mus musculus [9] amounted to 83.5%; in the experiment filed under Mus musculus [10], 86.8%; in the experiment listed under Mus musculus [11], 51.3%; in the experiment filed under Mus musculus [12] it was 94.9%; in the experiment filed under Mus musculus [13], 55.3%; in the experiment listed under Mus musculus [14], 71.2%. Further, the Control in the experiment listed under Mus musculus [15] came out at 61.5%; in the experiment listed under Mus musculus [16] it was 68.4%.

The record behind these values is ChEMBL document CHEMBL1121571, “Cytotoxic and antitumor properties of bleomycin and several of its metal complexes” (J Med Chem, 1980).
